One block for each compound: values may come before it. The source made the active and inactive calls. The calls are words filed in the database; no cut-off is given here.
What was measured:
[1] = target: Dual specificity calcium/calmodulin-dependent 3',5'-cyclic nucleotide phosphodiesterase 1A (Homo sapiens, UniProt P54750); experiment: Inhibition of full length recombinant human PDE1A using 3',5'-[3H]cAMP as substrate after 30 mins by scintillation proximity assay
Outline: (§1)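 Human recombinant enzymes; substrate held below 1/3 of Km. IC50 reported as mean ± SEM of at least 3 determinations.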

[2] = target: Dual specificity calcium/calmodulin-dependent 3',5'-cyclic nucleotide phosphodiesterase 1B (Homo sapiens, UniProt Q01064); experiment: Inhibition of full length recombinant human PDE1B1 using 3',5'-[3H]cAMP as substrate after 30 mins by scintillation proximity assay
Outline: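 Enzymes were human except PDE6A, which was bovine. Each was assayed with cAMP or cGMP substrate, as appropriate to the enzyme, at concentrations below 1/3 of Km. IC50 values are mean ± SEM from n = 3 or more.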

[3] = target: T1, Dual specificity calcium/calmodulin-dependent 3',5'-cyclic nucleotide phosphodiesterase 1C (Homo sapiens, UniProt Q14123); experiment: Inhibition of full length recombinant human PDE1C using 3',5'-[3H]cAMP as substrate after 30 mins by scintillation proximity assay; outline: as §1
HEK293 = experiment: Inhibition of recombinant human PDE3 expressed in HEK293 cells using 3',5'-[3H]cAMP as substrate at 1 uM
Outline: (§2)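 Recombinant enzymes were assayed for hydrolysis of cAMP or cGMP, with substrate at 0.1 µM. The inhibitor was tested at 1.0 µM.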

[4] = target: T2, cGMP-specific 3',5'-cyclic phosphodiesterase (Homo sapiens, UniProt O76074); experiment: Inhibition of recombinant human PDE5 expressed in HEK293 cells using 3',5'-[3H]cGMP as substrate at 1 uM
Outline: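 Recombinant enzymes were tested at 1.0 µM inhibitor with cAMP or cGMP substrate at 0.1 µM. Read-out is hydrolytic activity relative to control.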

[5] = target: T1, Dual specificity calcium/calmodulin-dependent 3',5'-cyclic nucleotide phosphodiesterase 1C; experiment: Inhibition of recombinant C-terminal FLAG tagged human PDE1C expressed in HEK293 cells using 3',5'-[3H]cAMP as substrate
[6] = target: T3, cGMP-inhibited 3',5'-cyclic phosphodiesterase 3A (Homo sapiens, UniProt Q14432); experiment: Inhibition of recombinant human PDE3A expressed in HEK293 cells using 3',5'-[3H]cAMP as substrate; outline: as §2
[7] = target: T1, Dual specificity calcium/calmodulin-dependent 3',5'-cyclic nucleotide phosphodiesterase 1C; experiment: Inhibition of recombinant C-terminal FLAG tagged human PDE1C expressed in HEK293 cells using 3',5'-[3H]cGMP as substrate
[8] = target: T3, cGMP-inhibited 3',5'-cyclic phosphodiesterase 3A; experiment: Inhibition of recombinant human PDE3A expressed in HEK293 cells using 3',5'-[3H]cGMP as substrate; outline: as §2
[9] = target: T2, cGMP-specific 3',5'-cyclic phosphodiesterase; experiment: Inhibition of recombinant human PDE5A expressed in HEK293 cells using 3',5'-[3H]cGMP as substrate; outline: as §2
[10] = target: T3, cGMP-inhibited 3',5'-cyclic phosphodiesterase 3A; experiment: Inhibition of PDE3A in soluble protein extracts of human myocardium using 3',5'-[3H]cGMP as substrate at 1 uM relative to control
[11] = target: T2, cGMP-specific 3',5'-cyclic phosphodiesterase; experiment: Inhibition of PDE5A in soluble protein extracts of human myocardium using 3',5'-[3H]cGMP as substrate at 1 uM relative to control
[12] = target: T3, cGMP-inhibited 3',5'-cyclic phosphodiesterase 3A; experiment: Inhibition of PDE3A in soluble protein extracts of human myocardium using 3',5'-[3H]cAMP as substrate at 1 uM relative to control
[13] = target: T2, cGMP-specific 3',5'-cyclic phosphodiesterase; experiment: Inhibition of PDE5A in soluble protein extracts of human myocardium using 3',5'-[3H]cAMP as substrate at 1 uM relative to control
[14] = target: T3, cGMP-inhibited 3',5'-cyclic phosphodiesterase 3A; experiment: Inhibition of PDE3A in soluble protein extracts of human myocardium assessed as Ca2+/calmodulin stimulated substrate hydrolysis using 3',5'-[3H]cGMP as substrate relative to control; details: concentration not given here
Outline: (§3)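 Soluble protein extracts from human left ventricle, test agent 1.0 µM, [3H]cAMP or [3H]cGMP substrate at 0.1 µM. Total activity was measured with CaCl2 plus exogenous calmodulin, and a parallel reaction was run with the Ca2+ chelator EGTA. Ca2+/calmodulin-dependent activity is total minus the EGTA activity; inhibition is given relative to control.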

[15] = target: T2, cGMP-specific 3',5'-cyclic phosphodiesterase; experiment: Inhibition of PDE5A in soluble protein extracts of human myocardium assessed as Ca2+/calmodulin stimulated substrate hydrolysis using 3',5'-[3H]cGMP as substrate relative to control; details: concentration not given here; outline: as §3
[16] = target: T3, cGMP-inhibited 3',5'-cyclic phosphodiesterase 3A; experiment: Inhibition of PDE3A in soluble protein extracts of human myocardium assessed as Ca2+/calmodulin stimulated substrate hydrolysis using 3',5'-[3H]cAMP as substrate relative to control; details: concentration not given here; outline: as §3
[17] = target: T2, cGMP-specific 3',5'-cyclic phosphodiesterase; experiment: Inhibition of PDE5A in soluble protein extracts of human myocardium assessed as Ca2+/calmodulin stimulated substrate hydrolysis using 3',5'-[3H]cAMP as substrate relative to control; details: concentration not given here; outline: as §3

T3 sequence (Q14432 whole entry): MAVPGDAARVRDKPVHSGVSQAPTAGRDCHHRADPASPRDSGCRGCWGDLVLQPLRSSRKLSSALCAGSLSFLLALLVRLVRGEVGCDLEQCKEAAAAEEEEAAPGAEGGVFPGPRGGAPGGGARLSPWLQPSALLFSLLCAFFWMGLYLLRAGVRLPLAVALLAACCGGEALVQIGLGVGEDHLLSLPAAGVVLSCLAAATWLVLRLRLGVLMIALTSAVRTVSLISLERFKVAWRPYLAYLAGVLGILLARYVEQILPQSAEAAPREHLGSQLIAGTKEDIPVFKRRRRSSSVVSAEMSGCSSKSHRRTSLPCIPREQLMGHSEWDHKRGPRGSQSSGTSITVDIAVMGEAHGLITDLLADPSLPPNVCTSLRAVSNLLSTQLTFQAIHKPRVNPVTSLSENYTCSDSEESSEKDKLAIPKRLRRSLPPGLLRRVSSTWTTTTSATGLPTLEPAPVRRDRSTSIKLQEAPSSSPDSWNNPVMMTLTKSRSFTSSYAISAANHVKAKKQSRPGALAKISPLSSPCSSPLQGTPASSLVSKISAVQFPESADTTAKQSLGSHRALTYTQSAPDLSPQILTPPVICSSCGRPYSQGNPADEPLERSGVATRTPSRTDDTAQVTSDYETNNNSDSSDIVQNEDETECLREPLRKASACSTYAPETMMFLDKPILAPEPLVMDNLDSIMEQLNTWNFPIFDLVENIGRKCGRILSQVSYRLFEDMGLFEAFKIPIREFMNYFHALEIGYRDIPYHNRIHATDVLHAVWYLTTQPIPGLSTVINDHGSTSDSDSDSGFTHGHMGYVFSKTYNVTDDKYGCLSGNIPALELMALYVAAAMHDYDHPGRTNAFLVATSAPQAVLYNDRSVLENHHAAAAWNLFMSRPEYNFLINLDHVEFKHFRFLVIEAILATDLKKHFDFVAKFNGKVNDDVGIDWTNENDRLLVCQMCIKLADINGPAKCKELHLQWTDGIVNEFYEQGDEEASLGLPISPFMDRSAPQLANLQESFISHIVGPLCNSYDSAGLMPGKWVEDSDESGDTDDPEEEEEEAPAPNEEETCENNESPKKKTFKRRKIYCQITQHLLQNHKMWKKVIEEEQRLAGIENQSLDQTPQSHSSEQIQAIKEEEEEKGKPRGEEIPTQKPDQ
Chain of Dual specificity calcium/calmodulin-dependent 3',5'-cyclic nucleotide phosphodiesterase 1B (Q01064 whole entry): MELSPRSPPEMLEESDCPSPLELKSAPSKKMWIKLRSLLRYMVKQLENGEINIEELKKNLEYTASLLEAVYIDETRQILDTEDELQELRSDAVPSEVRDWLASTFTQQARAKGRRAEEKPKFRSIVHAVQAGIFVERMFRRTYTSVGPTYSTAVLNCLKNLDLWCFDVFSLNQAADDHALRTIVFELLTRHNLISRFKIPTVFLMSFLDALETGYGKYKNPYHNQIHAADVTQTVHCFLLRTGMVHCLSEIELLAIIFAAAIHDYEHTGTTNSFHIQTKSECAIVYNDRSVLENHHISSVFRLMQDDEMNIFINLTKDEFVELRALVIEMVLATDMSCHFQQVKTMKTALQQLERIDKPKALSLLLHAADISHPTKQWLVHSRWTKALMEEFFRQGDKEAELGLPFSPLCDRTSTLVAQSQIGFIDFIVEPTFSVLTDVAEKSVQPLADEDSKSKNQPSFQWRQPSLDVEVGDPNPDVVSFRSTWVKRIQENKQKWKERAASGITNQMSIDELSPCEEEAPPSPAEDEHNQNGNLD
T1 sequence (Q14123 whole entry): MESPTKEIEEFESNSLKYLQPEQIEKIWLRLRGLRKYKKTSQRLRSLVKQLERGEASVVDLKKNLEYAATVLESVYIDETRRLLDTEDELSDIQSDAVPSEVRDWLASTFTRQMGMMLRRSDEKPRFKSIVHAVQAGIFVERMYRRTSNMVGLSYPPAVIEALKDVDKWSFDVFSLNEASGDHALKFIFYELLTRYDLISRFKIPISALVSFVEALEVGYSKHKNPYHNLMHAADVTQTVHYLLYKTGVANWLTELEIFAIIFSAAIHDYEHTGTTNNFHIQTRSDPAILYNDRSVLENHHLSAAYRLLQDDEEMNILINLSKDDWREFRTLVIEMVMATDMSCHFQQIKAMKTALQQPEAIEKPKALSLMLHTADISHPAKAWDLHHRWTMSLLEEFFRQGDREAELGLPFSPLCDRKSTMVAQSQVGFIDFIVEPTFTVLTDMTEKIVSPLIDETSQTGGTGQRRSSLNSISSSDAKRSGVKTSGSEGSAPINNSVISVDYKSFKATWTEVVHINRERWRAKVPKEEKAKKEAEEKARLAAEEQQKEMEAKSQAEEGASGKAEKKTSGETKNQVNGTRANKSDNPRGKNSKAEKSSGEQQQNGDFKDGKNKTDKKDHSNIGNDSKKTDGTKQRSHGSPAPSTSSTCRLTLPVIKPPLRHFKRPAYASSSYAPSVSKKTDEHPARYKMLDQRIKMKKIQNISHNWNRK
Chain of Dual specificity calcium/calmodulin-dependent 3',5'-cyclic nucleotide phosphodiesterase 1A (P54750 whole entry): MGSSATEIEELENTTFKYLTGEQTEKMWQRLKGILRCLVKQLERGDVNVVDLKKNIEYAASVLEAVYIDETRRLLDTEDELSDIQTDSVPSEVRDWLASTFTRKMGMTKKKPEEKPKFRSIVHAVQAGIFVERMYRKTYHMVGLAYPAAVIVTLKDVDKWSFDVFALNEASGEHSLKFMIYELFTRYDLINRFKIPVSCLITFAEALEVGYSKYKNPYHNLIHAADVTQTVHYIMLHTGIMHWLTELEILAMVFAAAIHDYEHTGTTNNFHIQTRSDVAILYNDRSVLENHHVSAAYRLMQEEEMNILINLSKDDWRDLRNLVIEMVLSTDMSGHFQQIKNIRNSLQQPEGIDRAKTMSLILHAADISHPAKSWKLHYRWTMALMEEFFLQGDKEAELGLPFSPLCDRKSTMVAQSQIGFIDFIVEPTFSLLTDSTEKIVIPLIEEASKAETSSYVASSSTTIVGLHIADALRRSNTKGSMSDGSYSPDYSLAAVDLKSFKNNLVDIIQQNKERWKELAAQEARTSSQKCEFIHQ

Structure (SMILES): COc1ccc2c(NC(C)Cc3cc(C)[nH]n3)ncnc2c1OC (racemic)
IC50 [1]: 118 nM
IC50 [2]: 21 nM
IC50 [3]: 83 nM
inhibition (HEK293): Active
inhibition [4]: Active
IC50 [5]: 56 nM
IC50 [6]: 101000 nM
IC50 [7]: 110 nM
IC50 [8]: 369000 nM
IC50 [9]: 30300 nM
inhibition [10]: 80%
inhibition [11]: 80%
inhibition [12]: 76%
inhibition [13]: 76%
inhibition [14]: 90%
inhibition [15]: 90%
inhibition [16]: 90%
inhibition [17]: 90%

IC50 [2]: 4.5 nM
Structure (SMILES): COc1ccc2c([C@H]3CCc4ccc(Cl)cc43)ncnc2c1OC

IC50 [2]: 35 nM
Structure (SMILES): CCC(CC)Nc1ncnc2c(OC)c(OC)c(OC)cc12

IC50 [2]: 52 nM
Structure (SMILES): COc1cc2ncnc(NC(C)Cc3cc(C)n[nH]3)c2cc1OC (racemic)

Structure (SMILES): COc1ccc2c(N[C@H](C)Cc3cc(C)[nH]n3)ncnc2c1OC
IC50 [1]: 777 nM
IC50 [2]: 596 nM
IC50 [3]: 579 nM

IC50 [2]: 27 nM
Structure (SMILES): COc1cc2c(NC(C)Cc3cc(C)n[nH]3)ncnc2c(OC)c1OC (racemic)

Reference: ChEMBL document CHEMBL4118152, “Discovery of Potent and Selective Periphery-Restricted Quinazoline Inhibitors of the Cyclic Nucleotide Phosphodiesterase PDE1” (J Med Chem, 2018)
